Values after ≈ are worked out from the molar mass of the structure shown. Active and inactive are the calls of the source. No cut-off for these calls is given here.
Columns and labels:
Staphylococcus aureus [1] = experiment: Antibacterial activity against Staphylococcus aureus assessed as growth inhibition at 16 ug/ml after 24 hrs; format: functional, organism-based
How it was run: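 S. aureus grown in Mueller Hinton Broth to early exponential phase, then exposed to compound (16 μg/mL; DMSO stocks 10 mg/mL) or DMSO in duplicate, 37 °C for 24 h. OD600 read; percent normalized OD600 = (X − media blank)/(DMSO control − media blank) × 100.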

Enterococcus faecalis [2] = experiment: Bacteriostatic activity against vancomycin-resistant Enterococcus faecalis ATCC 51575 after 20 hrs by broth microdilution method; format: functional; details: ATCC 51575, 20 h
How it was run: (§1)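 Broth microdilution MIC over 128 to 1 μg/mL, run alongside methicillin, linezolid and vancomycin. MIC taken as the lowest concentration with no visible growth.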

Listeria monocytogenes = experiment: Bacteriostatic activity against Listeria monocytogenes ATCC 19115 after 20 hrs by broth microdilution method; format: functional; details: ATCC 19115, 20 h
How it was run: (§2)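 MIC by broth microdilution across 128 to 1 μg/mL in 96-well plates, 37 °C for at least 20 h. MIC is the lowest concentration with no visible growth.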

Enterococcus faecalis [3] = experiment: Bacteriostatic activity against Enterococcus faecalis ATCC 29212 after 20 hrs by broth microdilution method; format: functional; details: ATCC 29212, 20 h; how it was run: as §1
Staphylococcus aureus [4] = experiment: Bacteriostatic activity against methicillin-resistant Staphylococcus aureus ATCC 33592 after 20 hrs by broth microdilution method; format: functional; details: ATCC 33592, 20 h; how it was run: as §1
Staphylococcus aureus [5] = experiment: Bacteriostatic activity against Staphylococcus aureus ATCC 25923 after 20 hrs by broth microdilution method; format: functional; details: ATCC 25923, 20 h; how it was run: as §1
Escherichia coli [6] = experiment: Bacteriostatic activity against AcrAB-tolC deficient Escherichia coli JW5503-1 after 20 hrs by broth microdilution method; format: functional; details: JW5503-1, 20 h; how it was run: as §2
Escherichia coli [7] = experiment: Bacteriostatic activity against Escherichia coli BW25113 after 20 hrs by broth microdilution method; format: functional; details: BW25113, 20 h; how it was run: as §2
Staphylococcus aureus [8] = experiment: Antibacterial activity against methicillin-resistant Staphylococcus aureus USA300 in BALB/c mouse wound infection model assessed as reduction in bacterial burden in wound at 2% administered topically bid for 5 days relative to control; format: functional; design: scale not given: the % may be the effect or the level left
How it was run: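 Female BALB/c mice, eight weeks old, n = 5 per group, injected intradermally with 40 μL of 1.32×10^9 CFU/mL MRSA USA300. Once an abscess or open wound formed, it was treated topically twice daily for five days with 2% agent in petroleum jelly, with vehicle as control. Wound tissue excised 12 h after the last dose, homogenized in PBS, diluted and plated on mannitol salt agar for 16 h or more at 37 °C. CFU reduction calculated against vehicle.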

Staphylococcus aureus [9] = experiment: Bactericidal activity against methicillin-resistant Staphylococcus aureus NRS119 clinical isolate preincubated for 20 hrs followed by TSA plating and measured after 18 hrs; format: functional
Staphylococcus aureus [10] = experiment: Bacteriostatic activity against methicillin-resistant Staphylococcus aureus USA700 NRS386 clinical isolate after 20 hrs by broth microdilution method; format: functional; details: USA700 NRS386, 20 h; how it was run: as §1
Staphylococcus aureus [11] = experiment: Bactericidal activity against methicillin-resistant Staphylococcus aureus USA800 NRS387 clinical isolate preincubated for 20 hrs followed by TSA plating and measured after 18 hrs; format: functional
Staphylococcus aureus [12] = experiment: Bacteriostatic activity against methicillin-resistant Staphylococcus aureus USA800 NRS387 clinical isolate after 20 hrs by broth microdilution method; format: functional; details: USA800 NRS387, 20 h; how it was run: as §1
Staphylococcus aureus [13] = experiment: Bactericidal activity against methicillin-resistant Staphylococcus aureus USA300 NRS384 clinical isolate preincubated for 20 hrs followed by TSA plating and measured after 18 hrs; format: functional
Staphylococcus aureus [14] = experiment: Bacteriostatic activity against methicillin-resistant Staphylococcus aureus USA300 NRS384 clinical isolate after 20 hrs by broth microdilution method; format: functional; details: USA300 NRS384, 20 h; how it was run: as §1
Enterococcus faecium [15] = experiment: Bactericidal activity against vancomycin-resistant Enterococcus faecium ATCC 700221 clinical isolate preincubated for 20 hrs followed by TSA plating and measured after 18 hrs; format: functional
How it was run: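 MBC: 4 μL from wells with no growth in the MIC plate (Brain Heart Infusion broth, 37 °C, at least 20 h) spotted onto Tryptic Soy Agar. Read after at least 18 h at 37 °C.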

Staphylococcus aureus [16] = experiment: Bactericidal activity against methicillin-resistant Staphylococcus aureus USA400 NRS123 clinical isolate preincubated for 20 hrs followed by TSA plating and measured after 18 hrs; format: functional
Staphylococcus aureus [17] = experiment: Bactericidal activity against vancomycin-resistant Staphylococcus aureus VRS12 clinical isolate preincubated for 20 hrs followed by TSA plating and measured after 18 hrs; format: functional
Staphylococcus aureus [18] = experiment: Bactericidal activity against methicillin-resistant Staphylococcus aureus USA700 NRS386 clinical isolate preincubated for 20 hrs followed by TSA plating and measured after 18 hrs; format: functional
Enterococcus faecium [19] = experiment: Bacteriostatic activity against vancomycin-resistant Enterococcus faecium ATCC 700221 clinical isolate after 20 hrs by broth microdilution method; format: functional; details: ATCC 700221, 20 h
How it was run: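 Broth microdilution MIC over 128 to 1 μg/mL in Brain Heart Infusion broth, 37 °C for at least 20 h. MIC taken as the lowest concentration with no visible growth.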

Staphylococcus aureus [20] = experiment: Bacteriostatic activity against methicillin-resistant Staphylococcus aureus USA500 NRS385 clinical isolate after 20 hrs by broth microdilution method; format: functional; details: USA500 NRS385, 20 h; how it was run: as §1
Staphylococcus aureus [21] = experiment: Bacteriostatic activity against methicillin-resistant Staphylococcus aureus USA400 NRS123 clinical isolate after 20 hrs by broth microdilution method; format: functional; details: USA400 NRS123, 20 h; how it was run: as §1
Staphylococcus aureus [22] = experiment: Bacteriostatic activity against methicillin-resistant Staphylococcus aureus NRS119 clinical isolate after 20 hrs by broth microdilution method; format: functional; details: NRS119, 20 h; how it was run: as §1
Staphylococcus aureus [23] = experiment: Bacteriostatic activity against vancomycin-resistant Staphylococcus aureus VRS12 clinical isolate after 20 hrs by broth microdilution method; format: functional; details: VRS12, 20 h; how it was run: as §1
Staphylococcus aureus [24] = experiment: Bactericidal activity against methicillin-resistant Staphylococcus aureus USA500 NRS385 clinical isolate preincubated for 20 hrs followed by TSA plating and measured after 18 hrs; format: functional
Staphylococcus aureus [25] = experiment: Bactericidal activity against vancomycin-intermediate Staphylococcus aureus NRS1 clinical isolate preincubated for 20 hrs followed by TSA plating and measured after 18 hrs; format: functional
Staphylococcus aureus [26] = experiment: Bacteriostatic activity against vancomycin-intermediate Staphylococcus aureus NRS1 clinical isolate after 20 hrs by broth microdilution method; format: functional; details: NRS1, 20 h; how it was run: as §1
Klebsiella pneumoniae = experiment: Bacteriostatic activity against Klebsiella pneumoniae BAA 1706 after 20 hrs by broth microdilution method; format: functional; how it was run: as §2
Pseudomonas aeruginosa = experiment: Bacteriostatic activity against Pseudomonas aeruginosa ATCC 15442 after 20 hrs by broth microdilution method; format: functional; how it was run: as §2
Acinetobacter baumannii = experiment: Bacteriostatic activity against Acinetobacter baumannii ATCC 19606 after 20 hrs by broth microdilution method; format: functional; details: ATCC 19606 = CIP 70.34 = JCM 6841; how it was run: as §2

Molecule | growth inhibition (GI) (Staphylococcus aureus [1]) | MIC (Enterococcus faecalis [2]) | MIC (Listeria monocytogenes) | MIC (Enterococcus faecalis [3]) | MIC (Staphylococcus aureus [4]) | MIC (Staphylococcus aureus [5]) | further results
C[C@@H]1C[C@H](C)CN(S(=O)(=O)c2ccc(C(=O)Nc3nnc(C4CCCO4)o3)cc2)C1 (some centres not stated) | inactive |  |  |  |  |  | 
O=C(Nc1nnc(-c2ccco2)o1)c1ccc(S(=O)(=O)N2CCOCC2)cc1 | inactive |  |  |  |  |  | 
O=C(Nc1nnc(-c2cccs2)o1)c1ccccc1 | inactive |  |  |  |  |  | 
C[C@@H]1C[C@H](C)CN(S(=O)(=O)c2ccc(C(=O)Nc3nnc(-c4ccc(Br)cc4)o3)cc2)C1 (mixture of isomers) | Active | 4 µg/mL | 4 µg/mL | 4 µg/mL | 4 µg/mL | 2 µg/mL | 
C[C@@H]1C[C@H](C)CN(S(=O)(=O)c2ccc(C(=O)Nc3nnc(-c4ccc([N+](=O)[O-])cc4)o3)cc2)C1 (mixture of isomers) | Active | 32 µg/mL | 32 µg/mL | 64 µg/mL | 16 µg/mL | 32 µg/mL | 
C[C@@H]1C[C@H](C)CN(S(=O)(=O)c2ccc(C(=O)Nc3nnc(-c4ccc(F)cc4)o3)cc2)C1 (mixture of isomers) | Active | 4 µg/mL | 4 µg/mL | 4 µg/mL | 4 µg/mL | 4 µg/mL | 
C[C@@H]1C[C@H](C)CN(S(=O)(=O)c2ccc(C(=O)Nc3nnc(-c4cccc(C#N)c4)o3)cc2)C1 (mixture of isomers) | Active | 16 µg/mL | 8 µg/mL | 32 µg/mL | 8 µg/mL | 16 µg/mL | 
C[C@@H]1C[C@H](C)CN(S(=O)(=O)c2ccc(C(=O)Nc3nnc(-c4ccc(Cl)cc4)o3)cc2)C1 (mixture of isomers) | Active | 2 µg/mL | 2 µg/mL | 4 µg/mL | 1 µg/mL | 2 µg/mL | 
COc1ccc(-c2nnc(NC(=O)c3ccc(S(=O)(=O)N4C[C@H](C)C[C@H](C)C4)cc3)o2)cc1 (mixture of isomers) | Active | 4 µg/mL | 4 µg/mL | 4 µg/mL | 4 µg/mL | 4 µg/mL | 
CC[C@H]1OC(=O)[C@H](C)[C@@H](O[C@H]2C[C@@](C)(OC)[C@@H](O)[C@H](C)O2)[C@H](C)[C@@H](O[C@@H]2O[C@H](C)C[C@H](N(C)C)[C@H]2O)[C@](C)(O)C[C@@H](C)C(=O)[C@H](C)[C@@H](O)[C@]1(C)O [ERYTHROMYCIN] |  |  |  |  |  |  | MIC (Escherichia coli [6]): ≤ 1 µg/mL; MIC (Escherichia coli [7]): 32 µg/mL (≈ 43.6 µM)
CC(=O)O[C@H]1C[C@@]2(C)[C@@H](C[C@@H](O)[C@H]3[C@@]4(C)CC[C@@H](O)[C@@H](C)[C@@H]4CC[C@@]32C)/C1=C(\CCC=C(C)C)C(=O)O [FUSIDIC ACID] |  |  |  |  |  |  | Activity (Staphylococcus aureus [8]): 77.91%
CC(=O)NC[C@H]1CN(c2ccc(N3CCOCC3)c(F)c2)C(=O)O1 [LINEZOLID] |  |  |  |  |  |  | MIC (Escherichia coli [6]): 8 µg/mL (≈ 23.7 µM); MBC (Staphylococcus aureus [9]): 32 µg/mL (≈ 94.9 µM); MIC (Staphylococcus aureus [10]): ≤ 1 µg/mL; MBC (Staphylococcus aureus [11]): 128 µg/mL (≈ 379 µM); MIC (Staphylococcus aureus [12]): ≤ 1 µg/mL; MBC (Staphylococcus aureus [13]): 64 µg/mL (≈ 190 µM); MIC (Staphylococcus aureus [14]): ≤ 1 µg/mL; MBC (Enterococcus faecium [15]): 64 µg/mL (≈ 190 µM); MBC (Staphylococcus aureus [16]): 64 µg/mL (≈ 190 µM); MBC (Staphylococcus aureus [17]): 32 µg/mL (≈ 94.9 µM); MBC (Staphylococcus aureus [18]): 128 µg/mL (≈ 379 µM); MIC (Enterococcus faecium [19]): ≤ 1 µg/mL; MIC (Staphylococcus aureus [20]): ≤ 1 µg/mL; MIC (Staphylococcus aureus [21]): ≤ 1 µg/mL; MIC (Escherichia coli [7]): > 128 µg/mL; MIC (Staphylococcus aureus [22]): 32 µg/mL (≈ 94.9 µM); MIC (Staphylococcus aureus [23]): ≤ 1 µg/mL; MBC (Staphylococcus aureus [24]): 2 µg/mL (≈ 5.93 µM); MBC (Staphylococcus aureus [25]): 1 µg/mL (≈ 2.96 µM); MIC (Staphylococcus aureus [26]): ≤ 1 µg/mL
COc1cccc(OC)c1C(=O)N[C@@H]1C(=O)N2[C@@H]1SC(C)(C)[C@@H]2C(=O)O [METHICILLIN] |  |  |  |  | > 128 µg/mL | 2 µg/mL (≈ 5.26 µM) | 
COLISTIN |  |  |  |  |  |  | MIC (Klebsiella pneumoniae): < 1 µg/mL; MIC (Pseudomonas aeruginosa): < 1 µg/mL; MIC (Acinetobacter baumannii): < 1 µg/mL

Reference: ChEMBL document CHEMBL4152323, “N-(1,3,4-oxadiazol-2-yl)benzamide analogs, bacteriostatic agents against methicillin- and vancomycin-resistant bacteria” (Eur J Med Chem, 2018)
